Compound activity (PubChem)
STAT3 blocker: STAT3 signaling inhibition; U3A cells, IL-6 STAT3-luciferase reporter, luminescence; host cell line lacks STAT1; 190,000 tested, 0.89% active; inhibition, % at 5.5 µM; AID 862;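 active = inhibition above the mean inhibition across all screened compounds plus 3 SD, cut at about 44% in these data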;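 note: 0% = DMSO only wells and 100% = 100 µM nifuroxazide control wells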
HSV replic up: HSV replication enhancement; HSV replication augmentation in cells, fold increase; 220,000 tested, 0.005% active; maximum fold increase; in the data active = maximum fold increase above about 1.5; tested in PC3 cells
STAT3 act-1: increases IL-6 driven STAT3 reporter signal | AID 871 | activation (% of control), % at 5.6 µM | 190,000 tested, 0.91% active | U3A cells, IL-6 STAT3-luciferase reporter, luminescence; 100% = signal with IL-6 EC80 alone;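 active = activation above the screen-wide mean of compound activation plus 3 SD, cut at about 130% in these data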;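 note: 0% = background luminescence of wells with medium and substrate only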
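Test system: human U3A cells carrying STAT3-luciferase construct; control set: IL-6-only wells as 100% reference; timing: compound pre-incubation 1 h before IL-6, then 6 h stimulation at 37 °C; also added: IL-6 stimulus at 33 ng/mL final; evaluation: % activation versus median of IL-6-stimulated wells; detection: reporter luminescence signal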
STAT1 act-1: increases IFN-gamma driven STAT1 reporter signal; NIH 3T3 STAT1-luciferase reporter, luminescence; 100% = IFN-gamma alone, no compound; activation (% of control), % at 5.5 µM; 200,000 tested, 2.6% active;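 active = activation above the screen-wide mean activation plus 3 SD, cut at about 130% in these data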;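 note: raw ratio to IFN-gamma control signal so 100% means no change and 0% no light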
Cl transport mod: modulators of human KCC2 chloride dependent transport; KCC2 cells, thallium flux FluoZin-2 fluorescence; 190,000 tested, 2.2% active; Q9H2X9; B-score of Tl+ flux slope (higher = more flux/activation; lower = inhibition) at 10 µM;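 active = thallium flux slope and its plate-corrected score both differing from the plate sample mean at a set confidence after two filtering rounds, in either direction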;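 note: slope of fluorescence scaled to starting intensity during 10 to 20 s after thallium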
Target sequence (Q9H2X9 whole entry, looked up): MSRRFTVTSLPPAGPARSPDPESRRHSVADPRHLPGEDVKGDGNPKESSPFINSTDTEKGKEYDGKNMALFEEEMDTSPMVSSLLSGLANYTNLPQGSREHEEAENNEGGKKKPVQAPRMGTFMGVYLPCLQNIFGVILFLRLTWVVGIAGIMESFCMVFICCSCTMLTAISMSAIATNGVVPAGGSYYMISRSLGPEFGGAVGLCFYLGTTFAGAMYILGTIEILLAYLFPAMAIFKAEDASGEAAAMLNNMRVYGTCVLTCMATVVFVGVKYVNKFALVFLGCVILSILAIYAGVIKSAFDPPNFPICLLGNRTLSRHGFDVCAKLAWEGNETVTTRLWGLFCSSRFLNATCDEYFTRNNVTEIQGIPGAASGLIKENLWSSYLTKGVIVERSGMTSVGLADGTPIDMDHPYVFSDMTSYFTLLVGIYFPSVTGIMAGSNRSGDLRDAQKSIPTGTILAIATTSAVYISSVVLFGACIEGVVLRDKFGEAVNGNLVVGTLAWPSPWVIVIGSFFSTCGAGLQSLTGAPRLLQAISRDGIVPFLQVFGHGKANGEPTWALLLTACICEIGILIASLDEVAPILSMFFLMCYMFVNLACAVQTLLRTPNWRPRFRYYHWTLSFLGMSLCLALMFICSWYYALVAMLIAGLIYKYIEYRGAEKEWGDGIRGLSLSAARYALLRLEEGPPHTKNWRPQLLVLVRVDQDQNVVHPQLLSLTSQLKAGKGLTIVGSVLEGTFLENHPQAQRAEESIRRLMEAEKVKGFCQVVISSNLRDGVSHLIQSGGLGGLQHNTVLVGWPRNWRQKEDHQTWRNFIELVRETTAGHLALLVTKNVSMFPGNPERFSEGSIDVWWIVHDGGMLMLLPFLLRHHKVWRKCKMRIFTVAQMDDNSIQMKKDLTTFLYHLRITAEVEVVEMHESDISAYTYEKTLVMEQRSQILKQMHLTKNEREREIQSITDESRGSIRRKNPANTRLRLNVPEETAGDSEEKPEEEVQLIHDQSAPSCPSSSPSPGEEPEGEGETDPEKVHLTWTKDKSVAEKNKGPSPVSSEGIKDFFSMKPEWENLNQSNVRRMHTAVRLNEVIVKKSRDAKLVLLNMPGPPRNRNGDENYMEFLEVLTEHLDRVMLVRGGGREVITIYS
STAT1 inh: inhibitors of IFN-gamma induced STAT1 signaling; 200,000 tested, 0.35% active; NIH 3T3 STAT1-luciferase reporter, luminescence; inhibition, % at 5.5 µM;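 active = inhibition above a set limit, the mean inhibition across all tested compounds plus 3 SD, cut at about 34% in these data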;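 note: 0% = IFN-gamma with DMSO and 100% = IFN-gamma with 300 µM nifuroxazide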
STAT3 act-2: confirmation of STAT3 signaling activators. U3A STAT3-luciferase reporter, IL-6 potentiation, luminescence; U3A cells lack STAT1; 100 means same as IL-6 alone. shares compounds with STAT3 act-1. potentiation (% of control), % at 5.7 µM. 1,200 tested, 64% active;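 active = percent activation of the STAT3 luciferase reporter above a set limit taken from the earlier primary screen, cut at about 130% in these data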;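 note: 0% = background signal of medium plus substrate and 100% = median of IL-6 with DMSO wells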
NFkB act STAT3ct: activates NF-kappaB, counter-screen to STAT3 activators. AID 1309. human cells, NF-kappaB reporter activation. shares compounds with STAT3 act-1. activation (% of control), % at 5.7 µM. 1,200 tested, 11% active; in the data active = activation above about 120%;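 note: reporter induced by TNF-alpha stimulation; 100% = median of stimulated DMSO wells and 0% = no signal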
STAT1 act-2: STAT1 activation in STAT3 activator counter-screen. activation (% of control), % at 5.7 µM. AID 1318. shares compounds with STAT3 act-1. 1,200 tested, 13% active. NIH 3T3 STAT1-luciferase reporter, IFN-gamma, luminescence;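 active = activation above the solvent-only control well mean plus 3 SD, set per screening run, cut at about 120% in these data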;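 note: 100% = IFN-gamma with DMSO median signal so 100% means no change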
* = called active by the depositor; i = inactive; / = no result shown; ! = repeats disagree. An excerpt weighted towards active compounds, which were near 5.5% of everything screened.

SMILES | STAT3 blocker | HSV replic up | STAT3 act-1 | STAT1 act-1 | Cl transport mod | STAT1 inh | STAT3 act-2 | NFkB act STAT3ct | STAT1 act-2
COc1cccc(N2CCN(c3ccc(N4C(=O)CCC4=O)cc3[N+](=O)[O-])CC2)c1 | 7 | i | 96 | 82 | 0.5 | 19 | / | / | /
CCOC(=O)CC(C#N)c1cn(C)c2ccccc12 (stereo unspecified) | -49 | i | 145* | 92 | -0.98 | 9 | 130 | 104 | 95
COc1ccccc1NC(=O)c1cc2cc(Br)ccc2cc1O | / | i | / | / | -0.11 | / | / | / | /
COc1ccc(Oc2ccc3c(C(F)(F)F)cc(C(F)(F)F)nc3n2)cc1 | 7 | i | 99 | 100 | 0.086 | 1 | / | / | /
CCC(C)NCCCCOc1ccc(Cl)cc1C (stereo unspecified) | -1 | i | 99 | 104 | -0.66 | -5 | / | / | /
O=C(NCCSc1ccccc1)c1cncc(Br)c1 | -9 | i | 111 | 110 | 0.56 | -11 | / | / | /
COc1ccc(C2CC3(CC(C)(C)NC(SC)=N3)Oc3cc(O)cc(C)c32)cc1 (stereo unspecified) | i | i | 537* | 122 | -0.043 | -25 | 382* | 114 | 127*
Cn1ncc(Cl)c1C(=O)N1CCCc2ccccc21 | 1 | i | 99 | 98 | 0.89 | 2 | / | / | /
CCC(=O)Nc1ccc(-c2nnc(SCC(=O)NCC3CCCO3)n2C)cc1 (stereo unspecified) | -4 | i | 99 | 93 | 1.1 | 7 | / | / | /
O=C(O)c1cccc(NC(=S)N/N=C/c2ccccc2OCc2cccc(Br)c2)c1 | 12 | i | 91 | 103 | -2.5 | -2 | / | / | /
COc1ccc(C(=O)N/N=C(\C)CC(=O)Nc2cccc(C(F)(F)F)c2)cc1 | / | i | / | / | 0.55 | / | / | / | /
c1ccc2cc(-c3cc4ccccn4c3)ccc2c1 | -81 | i | 177* | 120 | -0.018 | -21 | 94 | 102 | 103
c1ccc(CN=C2NN=C(c3cc4ccccc4o3)CS2)cc1 | 2 | i | 102 | 111 | -0.65 | -12 | / | / | /
Cc1ccc(CNC(=O)C2CC(c3ccccc3[N+](=O)[O-])=NO2)cc1 (stereo unspecified) | -52 | i | 156* | 104 | / | -4 | 174* | 108 | 112
Cc1[nH]c(=O)[nH]c(=O)c1S(=O)(=O)N1CCN(c2ccccc2F)CC1 | -12 | i | 115 | 105 | -0.71 | -5 | / | / | /
Cc1ccccc1-c1cc(-c2ccccc2O)on1 | -70 | i | 168* | 102 | 0.75 | -3 | 184* | 114 | 99
CCOC(=O)C1(Cc2ccc(OC)cc2)CCN(C(=O)c2cc3ccccc3[nH]2)CC1 | -68 | i | 156* | 120 | 0.5 | -20 | 147* | 109 | 117
O=C(NCCc1c[nH]c2ccccc12)C(=O)NCC(c1ccco1)N1CCN(c2ccccc2)CC1 (stereo unspecified) | -4 | i | 101 | 105 | 1.7 | -5 | / | / | /
COC(=O)CCC(=O)Nc1ccc(C)cc1OC(=O)CCC(=O)OC | -42 | i | 136* | 105 | 1.1 | -1 | 108 | 100 | 98
CNC(=S)Nc1cc(Cl)ccc1Oc1ccccc1 | 9 | i | 96 | 98 | 0.35 | 3 | / | / | /
O=C(Nc1nc(-c2ccc(Cl)s2)cs1)c1cccs1 | 4 | i | 102 | 111 | -0.34 | -13 | / | / | /
COC(=O)c1sccc1NC(=O)Nc1cccc(F)c1 | -43 | i | 150* | 127 | 0.39 | -29 | 131 | 121* | 135*
Cn1c(NC(=O)C2CCCO2)cc(=O)n(C)c1=O (stereo unspecified) | 10 | i | 97 | 95 | 0.038 | 6 | / | / | /
Cn1c(/N=C/c2cccs2)nc2ccccc21 | -55 | / | 147* | 99 | / | 1 | 122 | 98 | 94
CC1=C(C(=O)OCC2CCCO2)C(c2coc3ccccc3c2=O)C2=C(CCCC2=O)N1 (stereo unspecified) | -36 | i | 143* | 107 | 1.5 | -7 | 161* | 102 | 108
SMILES | STAT3 blocker | HSV replic up | STAT3 act-1 | STAT1 act-1 | Cl transport mod | STAT1 inh | STAT3 act-2 | NFkB act STAT3ct | STAT1 act-2
Cc1cc(C)c(C)c(N=Nc2nc3ccccc3n2C)c1C | 21 | i | 83 | 107 | 0.024 | -8 | / | / | /
Oc1ccc2ccccc2c1/C=N/Nc1ccccc1 | -59 | i | 151* | 93 | -0.077 | 8 | 150* | 110 | 82
Nc1c(Br)cc2oc(-c3ccccc3)nc2c1Br | -62 | i | 146* | 112 | 0.017 | -13 | 181* | 123* | 152*
COc1ccc(C2CC3(CC(C)(C)NC(=S)N3)Oc3cc(O)cc(C)c32)cc1 (stereo unspecified) | -330 | i | 363* | 105 | -0.27 | -6 | 268* | 110 | 106
CCN(CC)CCNC(=O)C(=O)NCC1OCCN1C(=O)c1ccc2c(c1)OCO2 (stereo unspecified) | 3 | i | 100 | 92 | -1.2 | 9 | / | / | /
Cc1ccc(NC(=O)c2c(Cl)n(C)c3ccccc23)cc1 | -68 | / | 170* | 108 | / | -9 | 190* | 123* | 132*
Cc1ccc(C=Nc2ccccc2C(N)=O)cc1 | 10 | i | 96 | 109 | -0.017 | -9 | / | / | /
Cc1nn2c(-c3ccccc3)nnc2c2ccccc12 | -79 | i | 170* | 108 | -1.8 | -8 | 143* | 117 | 115
CC(=O)c1ccc(N2C(=O)[C@@H]3C(CCC(N)=O)NC4(C(=O)Nc5c4ccc(Cl)c5C)[C@@H]3C2=O)cc1 (stereo partly specified) | -38 | i | 137* | 86 | / | 16 | 128 | 102 | 91
FC(F)(F)c1nnc2c(Sc3ccccn3)nc3ccccc3n12 | -40 | i | 141* | 86 | / | 16 | 146* | 122* | 128*
c1ccc(CSc2nnc3c4ccccc4c4ccccc4c3n2)cc1 | / | i | / | / | / | / | / | / | /
O=C(Cc1ccc(F)cc1)N1CCC(N2CCC(C(=O)N3CCOCC3)CC2)CC1 | 4 | i | 98 | 100 | 0.16 | -2 | / | / | /
COc1cc(C(C[N+](=O)[O-])c2c(C)[nH]c3ccccc23)cc(OC)c1OC (stereo unspecified) | -48 | i | 142* | 87 | / | 14 | 126 | 98 | 92
CCc1ccccc1NC(=O)c1cnc2n(c1=O)CCS2 | 13 | i | 93 | 112 | 0.39 | -13 | / | / | /
N#CC1=C(N2CCCCC2)c2cc3c(n2C1=O)CCCC3 | 11 | i | 94 | 94 | -0.6 | 6 | / | / | /
O=C(Nc1ccccn1)c1ccc2ccccc2n1 | -50 | i | 147* | 111 | -0.11 | -12 | 180* | 128* | 164*
